Data: ChEMBL document CHEMBL3862029, “Discovery of 8-Membered Ring Sulfonamides as Inhibitors of Oncogenic Mutant Isocitrate Dehydrogenase 1” (ACS Med Chem Lett, 2016)
Calls of active or inactive are those of the source. The rule behind the calls is not given here.

system: Isocitrate dehydrogenase [NADP] cytoplasmic (Homo sapiens), O75874 [R132H]; test: (§1) Inhibition of IDH1-R132H mutant (unknown origin) expressed in human HA1EM cells assessed as suppression of R-2HG secretion measured after 72 hrs by LC-MS/MS analysis; assay type: cell-based
In short: (§2)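 HA1E-M cells (HEK-293 derivative) engineered to overexpress IDH1-R132H and release R-2HG into growth media. Compound treatment for 72 h, then R-2HG in conditioned media measured by LC-MS. Values normalized to DMSO-treated controls; EC50 from three independent experiments, each run in triplicate.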

Sequence of Isocitrate dehydrogenase [NADP] cytoplasmic (Homo sapiens), O75874 [R132H] (O75874 whole entry R132H): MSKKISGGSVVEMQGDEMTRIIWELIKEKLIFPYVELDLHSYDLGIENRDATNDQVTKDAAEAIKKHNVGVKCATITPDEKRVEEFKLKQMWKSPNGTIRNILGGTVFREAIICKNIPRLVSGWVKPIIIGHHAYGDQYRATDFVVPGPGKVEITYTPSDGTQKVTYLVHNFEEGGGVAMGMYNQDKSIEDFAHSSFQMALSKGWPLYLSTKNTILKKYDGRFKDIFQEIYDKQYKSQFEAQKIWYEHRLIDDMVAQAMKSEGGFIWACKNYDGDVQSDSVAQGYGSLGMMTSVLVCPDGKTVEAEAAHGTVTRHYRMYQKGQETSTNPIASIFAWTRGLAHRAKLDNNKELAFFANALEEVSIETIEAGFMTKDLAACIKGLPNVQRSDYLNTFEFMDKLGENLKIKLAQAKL

inhibition	SMILES
Dose-dependent effect	Cc1ccccc1C(C(=O)NC1CCCCC1)N(C(=O)Cn1ccnc1C)c1cccc(F)c1 (stereo not given)

target: T1, Isocitrate dehydrogenase [NADP] cytoplasmic (Homo sapiens, UniProt O75874, R132H); test: as §1; assay type: cell-based; in short: as §2
Target sequence in this assay (O75874 whole entry R132H): as above

EC50 [nM]	SMILES
60	Cc1ccccc1C(C(=O)NC1CCCCC1)N(C(=O)Cn1ccnc1C)c1cccc(F)c1 (stereo not given)

system: Isocitrate dehydrogenase [NADP] cytoplasmic (Homo sapiens), O75874 [R132H]; test: Inhibition of human C-terminal His8-tagged IDH1-R132H mutant expressed in Escherichia coli Rosetta assessed as inhibition of ketoreductase activity by measuring NADPH consumption preincubated for 10 mins followed by addition of NADPH and alpha-KG as substrate by fluorescence method
In short: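 Purified IDH1-R132H incubated with α-KG and NADPH; direct kinetic read of falling NADPH fluorescence, run in dose. Enzyme concentration kept below that of the screening assays so inhibitor stays far above enzyme. IC50 values are geometric means of at least three independent experiments.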

inhibition	SMILES
Active	Cc1ccccc1C(C(=O)NC1CCCCC1)N(C(=O)Cn1ccnc1C)c1cccc(F)c1 (stereo not given)

target: T1, Isocitrate dehydrogenase [NADP] cytoplasmic; test: Inhibition of human C-terminal His8-tagged IDH1-R132H mutant expressed in Escherichia coli Rosetta assessed as inhibition of ketoreductase activity by measuring NADPH consumption preincubated for 60 mins followed by addition of alpha-KG as substrate measured after 50 mins in presence of NADPH and Mg2+ by resazurin based diaphorase-coupled fluorescence assay
In short: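 IDH1-R132H–Mg2+ ketoreductase assay reading NADPH consumption through a diaphorase-coupled fluorescence reaction. Buffer contained 0.01% Tween 20 against aggregation. Primary screen at 15 μM in duplicate, with positives set at ≥60% inhibition in both replicates. Retests were in 8-point dose.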
Target sequence in this assay (O75874 2-414 R132H limits assumed): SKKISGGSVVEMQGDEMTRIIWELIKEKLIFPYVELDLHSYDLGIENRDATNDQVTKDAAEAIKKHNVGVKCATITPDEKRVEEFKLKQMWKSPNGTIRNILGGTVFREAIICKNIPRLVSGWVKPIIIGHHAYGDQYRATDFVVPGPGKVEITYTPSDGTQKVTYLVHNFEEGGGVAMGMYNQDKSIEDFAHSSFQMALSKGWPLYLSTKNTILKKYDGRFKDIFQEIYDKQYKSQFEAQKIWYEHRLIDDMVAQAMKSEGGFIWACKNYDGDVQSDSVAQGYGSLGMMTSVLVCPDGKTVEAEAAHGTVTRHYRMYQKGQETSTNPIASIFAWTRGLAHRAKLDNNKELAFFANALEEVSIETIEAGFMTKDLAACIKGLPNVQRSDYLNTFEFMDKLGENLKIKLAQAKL

SMILES	IC50 [nM]
C[C@@H]1CN([C@@H](C)CO)S(=O)(=O)c2ccc(C#CBr)cc2O[C@H]1CN(C)C(=O)NC1CCCCC1	> 20000
C[C@@H]1CN([C@@H](C)CO)S(=O)(=O)c2ccc(C#Cc3cncn3C)cc2O[C@H]1CN(C)C(=O)NC1CCCCC1	1600
C[C@@H]1CN([C@@H](C)CO)S(=O)(=O)c2ccc(C#Cc3cccc(F)c3)cc2O[C@H]1CN(C)CCC1CCNCC1	7400
C[C@@H]1CN([C@@H](C)CO)S(=O)(=O)c2ccc(C#Cc3cccc(F)c3)cc2O[C@H]1CN(C)C(=O)c1ccno1	19000
C[C@@H]1CN([C@H](C)CO)S(=O)(=O)c2ccc(C#Cc3cccc(F)c3)cc2O[C@@H]1CN(C)C(=O)NC1CCCCC1	5300
C[C@@H]1CN([C@@H](C)CO)S(=O)(=O)c2ccc(C#Cc3cccc(F)c3)cc2O[C@@H]1CN(C)C(=O)NC1CCCCC1	3900
C[C@@H]1CN([C@@H](C)CO)S(=O)(=O)c2ccc(C#Cc3cccnc3)cc2O[C@H]1CCC(=O)NC1CCCCC1	9100
C#Cc1ccc2c(c1)O[C@@H](CN(C)C(=O)NC1CCCCC1)[C@H](C)CN([C@@H](C)CO)S2(=O)=O	7700
C[C@@H]1CN([C@@H](C)CO)S(=O)(=O)c2ccc(C#Cc3cccc(F)c3)cc2O[C@H]1CN(C)C(=O)Nc1ccccc1	3100
C[C@H](CO)N1C[C@H](C)[C@@H](CN(C)C(=O)NC2CCCCC2)Oc2cc(C#Cc3cccc(F)c3)ccc2S1(=O)=O	1700
C[C@H](CO)N1C[C@H](C)[C@H](CN(C)C(=O)NC2CCCCC2)Oc2cc(C#Cc3cccc(F)c3)ccc2S1(=O)=O	> 20000
C[C@@H]1CN([C@@H](C)CO)S(=O)(=O)c2ccc(C#Cc3cccc(F)c3)cc2O[C@H]1CN(C)C(=O)C1CCOCC1	7900
Cc1noc(C)c1NC(=O)N(C)C[C@@H]1Oc2cc(C#Cc3cccc(F)c3)ccc2S(=O)(=O)N([C@@H](C)CO)C[C@H]1C	11000
C[C@H]1CN([C@@H](C)CO)S(=O)(=O)c2ccc(C#Cc3cccc(F)c3)cc2O[C@H]1CN(C)C(=O)NC1CCCCC1	6300
C[C@@H]1CN([C@@H](C)CO)S(=O)(=O)c2ccc(-c3cccnc3)cc2O[C@H]1CN(C)C(=O)NC1CCCCC1	6400
C[C@@H]1CN([C@@H](C)CO)S(=O)(=O)c2ccc(C#Cc3cccc(F)c3)cc2O[C@H]1CN(C)C(=O)N(C)C1CCCCC1	5700
C[C@@H]1CN([C@@H](C)CO)S(=O)(=O)c2ccc(C#Cc3cccc(F)c3)cc2O[C@H]1CN(C)C(=O)OC(C)(C)C	1600

More lines, now with the values ahead:

IC50 [nM]	SMILES
1400	CCNC(=O)N(C)C[C@@H]1Oc2cc(C#Cc3cccc(F)c3)ccc2S(=O)(=O)N([C@@H](C)CO)C[C@H]1C
1000	C[C@H]1CN([C@@H](C)CO)S(=O)(=O)c2ccc(C#Cc3cccc(F)c3)cc2O[C@@H]1CN(C)C(=O)NC1CCCCC1
1000	C[C@@H]1CN([C@@H](C)CO)S(=O)(=O)c2ccc(C#Cc3cccc(F)c3)cc2O[C@H]1CN(C)C(=O)NC1CC1
600	C[C@@H]1CN([C@H](C)CO)S(=O)(=O)c2ccc(C#Cc3cccc(F)c3)cc2O[C@H]1CN(C)C(=O)NC1CCCCC1
550	CCCNC(=O)N(C)C[C@@H]1Oc2cc(C#Cc3cccc(F)c3)ccc2S(=O)(=O)N([C@@H](C)CO)C[C@H]1C
440	C[C@@H]1CN([C@@H](C)CO)S(=O)(=O)c2ccc(C#Cc3cccc(F)c3)cc2O[C@H]1CN(C)C(=O)C1CCCCC1
360	C[C@@H]1CN([C@@H](C)CO)S(=O)(=O)c2ccc(C#Cc3cccc(F)c3)cc2O[C@H]1CN(C)C(=O)CC1CCCCC1
320	C[C@@H]1CN([C@@H](C)CO)S(=O)(=O)c2ccc(C#Cc3cncnc3)cc2O[C@H]1CN(C)C(=O)NC1CCCCC1
260	C[C@@H]1CN([C@@H](C)CO)S(=O)(=O)c2ccc(C#Cc3ccc(F)cn3)cc2O[C@H]1CN(C)C(=O)NC1CCCCC1
190	C[C@@H]1CN([C@@H](C)CO)S(=O)(=O)c2ccc(/C=C/c3ccccc3)cc2O[C@H]1CN(C)C(=O)NC1CCCCC1
160	C[C@@H]1CN([C@@H](C)CO)S(=O)(=O)c2ccc(C#Cc3cccnc3)cc2O[C@H]1CN(C)C(=S)NC1CCCCC1
160	C[C@@H]1CN([C@@H](C)CO)S(=O)(=O)c2ccc(C#Cc3cccc(F)c3)cc2O[C@H]1CN(C)C(=O)NCC1CCCCC1
140	C[C@@H]1CN([C@@H](C)CO)S(=O)(=O)c2ccc(C#C[Si](C)(C)C)cc2O[C@H]1CN(C)C(=O)NC1CCCCC1
140	C[C@@H]1CN([C@@H](C)CO)S(=O)(=O)c2ccc(C#Cc3cccnc3)cc2O[C@H]1CN(C)C(=O)NC1CCCCC1
96	COc1ccc(OC[C@H](C)N2C[C@@H](C)[C@H](CN(C)C(=O)NC3CCCCC3)Oc3cc(C#Cc4cccnc4)ccc3S2(=O)=O)cc1
91	COc1ccc(C#Cc2ccc3c(c2)O[C@@H](CN(C)C(=O)NC2CCCCC2)[C@H](C)CN([C@@H](C)CO)S3(=O)=O)cc1
91	C[C@@H]1CN([C@@H](C)CO)S(=O)(=O)c2ccc(C#Cc3ccccc3F)cc2O[C@H]1CN(C)C(=O)NC1CCCCC1
90	C[C@@H]1CN([C@@H](C)CO)S(=O)(=O)c2ccc(C#CC3CCCCC3)cc2O[C@H]1CN(C)C(=O)NC1CCCCC1
80	C[C@@H]1CN([C@@H](C)CO)S(=O)(=O)c2ccc(C#Cc3cccc(F)c3)cc2O[C@H]1CN(C)C(=O)NC1CCCC1
75	C[C@@H]1CN([C@@H](C)CO)S(=O)(=O)c2ccc(C#Cc3ccccc3)cc2O[C@H]1CN(C)C(=O)NC1CCCCC1
60	C[C@@H]1CN([C@@H](C)CO)S(=O)(=O)c2ccc(C#Cc3cccc(Cl)c3)cc2O[C@H]1CN(C)C(=O)NC1CCCCC1
56	C[C@@H]1CN([C@@H](C)CO)S(=O)(=O)c2ccc(C#Cc3ccc(Cl)cc3)cc2O[C@H]1CN(C)C(=O)NC1CCCCC1
37	C[C@@H]1CN([C@@H](C)CO)S(=O)(=O)c2ccc(C#Cc3ccc(F)cc3)cc2O[C@H]1CN(C)C(=O)NC1CCCCC1
32	C[C@@H]1CN([C@@H](C)CN(C)C)S(=O)(=O)c2ccc(C#Cc3ccc(F)cc3)cc2O[C@H]1CN(C)C(=O)NC1CCCCC1
28	C[C@@H]1CN([C@@H](C)CO)S(=O)(=O)c2ccc(C#Cc3ccc(F)c(F)c3)cc2O[C@H]1CN(C)C(=O)NC1CCCCC1
